Screening results deposited in PubChem BioAssay by The Scripps Research Institute Molecular Screening Center.
Most compounds without a hit are left out; they make up all but 2.4% or so of the library.
NPY-Y2 PAM-ag = NPY-Y2 potentiators or agonists, primary screen, cell-based | Neuropeptide Y receptor type 2 (Homo sapiens), P49146 | cells expressing NPY-Y2, potentiator/agonist read-out | activation, % at 3.6 µM | 220,000 compounds, 0.45% hits; in the data active means activation above about 27%;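 further: cells stimulated with NPY near EC25 plus isoproterenol at EC100; 0% = vehicle plus submaximal agonist and 100% = vehicle plus saturating agonist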
S1P4 antagonist = S1P4 receptor antagonists, primary screen, cell-based; Sphingosine 1-phosphate receptor 4 (Homo sapiens), O95977; S1P4-expressing cells, antagonist mode, reporter read-out; inhibition, % at 4.98 µM; 220,000 compounds, 0.26% hits; AID 1510, 2009; in the data active means inhibition above about 29%;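 further: 0% = wells stimulated with agonist and 100% = vehicle wells without agonist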
Target sequence (O95977 whole entry, looked up): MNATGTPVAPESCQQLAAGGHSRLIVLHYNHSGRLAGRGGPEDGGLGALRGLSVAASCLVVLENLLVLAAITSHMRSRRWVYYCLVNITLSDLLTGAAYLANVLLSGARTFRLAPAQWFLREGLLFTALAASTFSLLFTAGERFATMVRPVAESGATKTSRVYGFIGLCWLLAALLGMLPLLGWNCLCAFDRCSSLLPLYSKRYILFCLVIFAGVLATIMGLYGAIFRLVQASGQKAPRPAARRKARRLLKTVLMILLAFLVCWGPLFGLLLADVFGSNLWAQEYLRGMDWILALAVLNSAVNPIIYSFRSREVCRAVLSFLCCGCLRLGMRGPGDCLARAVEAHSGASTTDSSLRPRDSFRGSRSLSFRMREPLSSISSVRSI
NPY-Y1 PAM-ag = NPY-Y1 receptor potentiators or agonists, primary screen, cell-based; activation, % at 3.6 µM; AID 1304, 2008; Neuropeptide Y receptor type 1 (Homo sapiens), P25929; NPY-Y1 expressing cells, potentiator/agonist activation; 220,000 compounds, 0.37% hits; in the data active means activation above about 33%, passing the limit was not always enough;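 further: cells stimulated with NPY at EC10 then isoproterenol at EC100; 0% = low agonist plus stimulus and 100% = saturating agonist plus stimulus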
NPY-Y2 antag = NPY-Y2 receptor antagonists, primary screen, cell-based; AID 793, 2007; inhibition, % at 2.7 µM; NPY-Y2 expressing cells, antagonist mode; 140,000 compounds, 0.99% hits; in the data active means inhibition above about 17%;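 further: 0% = vehicle with agonist challenge and 100% = reference antagonist with challenge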
NPY Y1 blocker = NPY-Y1 receptor antagonists, primary screen, cell-based. Neuropeptide Y receptor type 1 (Homo sapiens), P25929. HEK293-CNG Y1 cells, membrane potential fluorescence; NPY at EC95, then isoproterenol. inhibition, % at 3.6 µM. 200,000 compounds, 1% hits. AID 1040, 2008;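 active means inhibition above the campaign mean inhibition of all tested compounds plus 3 SD, cut at about 20% in these data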;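 further: 0% = DMSO wells given NPY plus isoproterenol and 100% = isoproterenol alone without NPY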
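Material: HEK293 cells co-expressing NPY Y1 receptor and cyclic-nucleotide gated channel. Timing: compound incubation 1 h at room temperature, readout 45 min post-stimulation. Signal: fluorescence, membrane potential probe.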
S1P4 agonist = S1P4 receptor agonists, primary screen, cell-based; 220,000 compounds, 0.35% hits; S1P4-expressing cell line, agonist reporter assay; activation, % at 4.98 µM; Sphingosine 1-phosphate receptor 4 (Homo sapiens), O95977; in the data active means activation above about 11%;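 further: 0% = DMSO vehicle and 100% = reference agonist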
An asterisk follows results filed as active.

For CCN(CC)S(=O)(=O)c1cccc(-c2nnc(SCCOc3ccccc3C)o2)c1 the results were NPY-Y2 PAM-ag -13, S1P4 antagonist -3, NPY-Y1 PAM-ag -38, NPY-Y2 antag 26*, NPY Y1 blocker 20* and S1P4 agonist 0.
`Cc1ccc(S(=O)(=O)N/N=C/c2cccn2-c2ccc(Cl)cc2)cc1` gave NPY-Y2 PAM-ag -12, S1P4 antagonist 5, NPY-Y1 PAM-ag -49, NPY-Y2 antag 5, NPY Y1 blocker 0 and S1P4 agonist 0.
For CC(C)c1ccc(C2C3=C(COC3=O)Nc3cc4c(cc32)OCO4)cc1 (configuration not stated) the results were NPY-Y2 PAM-ag 10, S1P4 antagonist 4, NPY-Y1 PAM-ag 18, NPY Y1 blocker 7 and S1P4 agonist 0.
Screening Cn1c(=O)n(CCN2CCOCC2)c(=O)c2c1nc1n2CCN1c1ccccc1 returned NPY-Y2 PAM-ag 2, S1P4 antagonist 12, NPY-Y1 PAM-ag 0, NPY-Y2 antag 1, NPY Y1 blocker 3 and S1P4 agonist -3.
CC1CN(CC(O)COc2ccccc2C(C)(C)C)CC(C)O1 (configuration not stated) was read as NPY-Y2 PAM-ag 84*, S1P4 antagonist 2, NPY-Y1 PAM-ag 100*, NPY-Y2 antag 1, NPY Y1 blocker -15 and S1P4 agonist -1.
Screening COc1ccc(S(=O)(=O)NCC2CCCN(Cc3ccccc3C)C2)cc1 (configuration not stated) returned NPY-Y2 PAM-ag -14, S1P4 antagonist -3, NPY-Y1 PAM-ag -17, NPY Y1 blocker 8 and S1P4 agonist 1.
Screening Cc1ccc2c(c1)c1c(n2CC(O)CNC(C)(C)C)CCCC1 (configuration not stated) returned NPY-Y2 PAM-ag 41*, S1P4 antagonist -2, NPY-Y1 PAM-ag 27, NPY-Y2 antag 2, NPY Y1 blocker -9 and S1P4 agonist 4.
Cc1ncc(N=Nc2ccccc2Cl)c(-c2ccccc2)n1 was read as NPY-Y2 PAM-ag 14, S1P4 antagonist -1, NPY-Y1 PAM-ag -26, NPY-Y2 antag 1, NPY Y1 blocker 7 and S1P4 agonist 0.
CC(=O)Oc1ccc(N2C(=O)C3C4C=CC(CO)(O4)C3C2=O)cc1 (configuration not stated) was read as NPY-Y2 PAM-ag -1, S1P4 antagonist -7, NPY-Y1 PAM-ag 4, NPY-Y2 antag 2, NPY Y1 blocker 11 and S1P4 agonist 2.
For CCOC(=O)c1c(C)c2c(n1C)CCC/C2=N\O the results were NPY-Y2 PAM-ag -16, S1P4 antagonist -1, NPY-Y1 PAM-ag -45, NPY-Y2 antag 32*, NPY Y1 blocker 39* and S1P4 agonist -1.
Cc1ccc(S(=O)(=O)N/N=C/c2cc(Br)ccc2O)cc1 was read as NPY-Y2 PAM-ag 16, S1P4 antagonist -7, NPY-Y1 PAM-ag -6 and S1P4 agonist 2.
Screening Cc1cc(C(=O)CN2CCCC2)c(C)n1-c1ccc(Cl)cc1 returned NPY-Y2 PAM-ag -2, S1P4 antagonist -11, NPY-Y1 PAM-ag -3, NPY Y1 blocker 21* and S1P4 agonist 2.
For CCc1ccc2[nH]c(=O)c(CN(Cc3ccccc3OC)Cc3nnnn3Cc3ccco3)cc2c1 the results were NPY-Y2 PAM-ag 7, S1P4 antagonist -13, NPY-Y1 PAM-ag -2, NPY-Y2 antag 19*, NPY Y1 blocker 13 and S1P4 agonist 3.
For N#Cc1ccc(NC(=S)NC(=O)CCc2ccc(S(=O)(=O)N3CCOCC3)cc2)cc1 the results were NPY-Y2 PAM-ag 1, S1P4 antagonist 1, NPY-Y1 PAM-ag 0, NPY Y1 blocker 0 and S1P4 agonist -1.
Cc1ccc(OCC(=O)O/N=C(\N)Cc2ccc(Cl)cc2)cc1 was read as NPY-Y2 PAM-ag -21, S1P4 antagonist -14, NPY-Y1 PAM-ag -56, NPY-Y2 antag 21*, NPY Y1 blocker 22* and S1P4 agonist 0.
Cc1cc(C)cc(NC(=S)NCCN(C2CCCCC2)C2CCCC2)c1 was read as NPY-Y2 PAM-ag -21, S1P4 antagonist 15, NPY-Y1 PAM-ag -14, NPY Y1 blocker 21* and S1P4 agonist -3.
For Cn1cc([N+](=O)[O-])c(C(=O)N/N=C\c2c[nH]c3ccccc23)n1 the results were NPY-Y2 PAM-ag 12, S1P4 antagonist -16, NPY-Y1 PAM-ag 4, NPY Y1 blocker 1 and S1P4 agonist 2.
Cc1ccc(C(C(=O)NC2CCCCC2)N(Cc2ccco2)C(=O)C2COc3ccccc3O2)o1 (configuration not stated) was read as NPY-Y2 PAM-ag 4, S1P4 antagonist -5, NPY-Y1 PAM-ag 5, NPY-Y2 antag 20*, NPY Y1 blocker 28* and S1P4 agonist -1.
`CCOCCCn1c(=NC(=O)c2ccc(OC)c(OC)c2)c(C#N)cc2c(=O)n3cccc(C)c3nc21` gave NPY-Y2 PAM-ag 11, S1P4 antagonist -2, NPY-Y1 PAM-ag -20, NPY-Y2 antag 2, NPY Y1 blocker -4 and S1P4 agonist 1.
Screening O=C(N/N=C/c1ccc(OCc2ccc(F)cc2)cc1)c1ccccc1 returned NPY-Y2 PAM-ag 1, S1P4 antagonist -27, NPY-Y1 PAM-ag 6, NPY Y1 blocker -3 and S1P4 agonist 1.
Screening O=C(CCc1ccccc1)NNC(=O)Cc1ccccc1 returned NPY-Y2 PAM-ag 1, S1P4 antagonist -3, NPY-Y1 PAM-ag -1, NPY Y1 blocker 1 and S1P4 agonist -2.
For COC(=O)C1CC(c2c(OC)cc(OC)cc2OC)=NO1 (configuration not stated) the results were NPY-Y2 PAM-ag 9, S1P4 antagonist -12, NPY-Y1 PAM-ag 5, NPY-Y2 antag 1, NPY Y1 blocker 1 and S1P4 agonist 2.
Screening C=CC[n+]1c(-c2ccc(OCC)cc2)csc1NNC(=O)Nc1ccccc1 returned NPY-Y2 PAM-ag 81*, S1P4 antagonist -6, NPY-Y1 PAM-ag 95*, NPY-Y2 antag 1, NPY Y1 blocker -14 and S1P4 agonist -1.
For COc1ccc(NC(=O)C(Cl)=C(Cl)Cl)cn1 the results were NPY-Y2 PAM-ag 9, S1P4 antagonist -3, NPY-Y1 PAM-ag 7, NPY Y1 blocker -4 and S1P4 agonist 0.
Screening CC1CCCC(NC(=O)C2c3ccccc3C(=O)N2Cc2cccs2)C1C (configuration not stated) returned NPY-Y2 PAM-ag -23, S1P4 antagonist -11, NPY-Y1 PAM-ag -18, NPY-Y2 antag 25*, NPY Y1 blocker 35* and S1P4 agonist 2.
Screening Cc1cc(/C=C(\C#N)C(=O)NCc2cccs2)c(C)[nH]1 returned NPY-Y2 PAM-ag -11, S1P4 antagonist 4, NPY-Y1 PAM-ag -12, NPY Y1 blocker 0 and S1P4 agonist -1.
